Experimental data as given in paper PMC3839847 (Current topics in medicinal chemistry, 2012).

What was measured:
[1] = system: CCL2 (MCP-1), activates the CCR2 receptor; assay: chemotaxis assay repeated with CCL2; format: cell-based; conditions: data not shown
[2] = system: CXCL12-induced chemotaxis of THP-1 monocytes; assay: in vitro chemotaxis assay, THP-1 monocytes with CXCL12; format: cell-based; conditions: read-out: IC50 of chemotaxis to CXCL12, 10 nM CXCL12
In short: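 Chemotaxis in vitro used THP-1 monocytes, which express CXCR4 endogenously, exposed to CXCL12 with or without each tetrazole fragment.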

CXCL12 = CXCL12 (Homo sapiens, UniProt P48061); assay: 2D 1H-15N HSQC NMR titration, fragment binding to CXCL12; conditions: for LE: ligand efficiency: free energy of binding divided by number of non-hydrogen atoms (kcal/mol/non-hydrogen atom); for CXCL12 chemical shift perturbations: 2D NMR titration, no meaningful affinity value could be fitted

| Kd (CXCL12) | LE (CXCL12) | CXCL12 chemical shift perturbations (CXCL12) | Structure (SMILES) | also measured |
| --- | --- | --- | --- | --- |
| – | – | – | O=C(Nc1ccc(-c2nn[nH]n2)cc1)Nc1cccc2ccccc12 [Compound 25] | specificity for CXCL12- versus CCL2-induced migration [1]: specifically inhibits CXCL12-induced migration; IC50 [2]: 111 ± 24 µM |
| 64 ± 23 µM | 0.29 | – | O=C(Nc1ccc(-c2nnn[nH]2)cc1)c1ccccc1 [Compound 15, N-(4-(1H-tetrazol-5-yl)phenyl)benzamide] | – |
| 13 ± 7 µM | 0.33 | – | O=C(Nc1ccccc1-c1nnn[nH]1)c1ccccc1 [Compound 11, N-(2-(1H-Tetrazol-5-yl)phenyl)benzamide] | – |
| – | – | small chemical shift perturbations | CC(=O)Nc1cccc(-c2nnn[nH]2)c1 [Compound 12, N-(3-(1H-tetrazol-5-yl)phenyl)acetamide] | – |
| 24 ± 28 µM | 0.30 | – | O=C(Nc1ccccc1)Nc1ccc(-c2nnn[nH]2)cc1 [Compound 18, 1-(4-(1H-Tetrazol-5-yl)phenyl)-3-phenylurea] | – |
| – | – | small chemical shift perturbations | CC(=O)Nc1ccccc1-c1nnn[nH]1 [Compound 10, N-(2-(1H-Tetrazol-5-yl)phenyl) acetamide] | – |
| 327 ± 92 µM | 0.23 | – | O=C(Nc1ccccc1)Nc1ccccc1-c1nnn[nH]1 [Compound 16, 1-(2-(1H-Tetrazol-5-yl)phenyl)-3-phenylurea] | – |
| 50 ± 16 µM | 0.29 | – | O=C(Nc1cccc(-c2nnn[nH]2)c1)c1ccccc1 [Compound 13, N-(3-(1H-tetrazol-5-yl)phenyl)benzamide] | – |
| 126 ± 23 µM | 0.25 | – | O=C(Nc1ccccc1)Nc1cccc(-c2nnn[nH]2)c1 [Compound 17, 1-(3-(1H-tetrazol-5-yl)phenyl)-3-phenylurea] | – |
| – | – | small chemical shift perturbations | CC(=O)Nc1ccc(-c2nnn[nH]2)cc1 [Compound 14, N-(4-(1H-tetrazol-5-yl)phenyl)acetamide] | – |
